Reference: ChEMBL document CHEMBL4130520 (ACS Med Chem Lett, 2017)
Values after ≈ are worked out from the molar mass of the structure shown.

Legend:
[1] = test system: Mycobacterium tuberculosis; test: Antitubercular activity against Mycobacterium tuberculosis H37Rv after 4 days by MABA method; assay type: functional; conditions: 96 h
Summary of the method: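 Aerobic culture of H37Rv in microplate Alamar blue assay. MIC90 taken as the minimum concentration giving 90% growth inhibition. Each value is the mean of at least two independent determinations. Most compounds were tested as RS,SR diastereomer mixtures; a few were tested only as the pure R,S enantiomer.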

[2] = molecular target: Voltage-gated inwardly rectifying potassium channel KCNH2 (Homo sapiens, UniProt Q12809); test: Inhibition of human ERG
Sequence of Voltage-gated inwardly rectifying potassium channel KCNH2 (Q12809 whole entry): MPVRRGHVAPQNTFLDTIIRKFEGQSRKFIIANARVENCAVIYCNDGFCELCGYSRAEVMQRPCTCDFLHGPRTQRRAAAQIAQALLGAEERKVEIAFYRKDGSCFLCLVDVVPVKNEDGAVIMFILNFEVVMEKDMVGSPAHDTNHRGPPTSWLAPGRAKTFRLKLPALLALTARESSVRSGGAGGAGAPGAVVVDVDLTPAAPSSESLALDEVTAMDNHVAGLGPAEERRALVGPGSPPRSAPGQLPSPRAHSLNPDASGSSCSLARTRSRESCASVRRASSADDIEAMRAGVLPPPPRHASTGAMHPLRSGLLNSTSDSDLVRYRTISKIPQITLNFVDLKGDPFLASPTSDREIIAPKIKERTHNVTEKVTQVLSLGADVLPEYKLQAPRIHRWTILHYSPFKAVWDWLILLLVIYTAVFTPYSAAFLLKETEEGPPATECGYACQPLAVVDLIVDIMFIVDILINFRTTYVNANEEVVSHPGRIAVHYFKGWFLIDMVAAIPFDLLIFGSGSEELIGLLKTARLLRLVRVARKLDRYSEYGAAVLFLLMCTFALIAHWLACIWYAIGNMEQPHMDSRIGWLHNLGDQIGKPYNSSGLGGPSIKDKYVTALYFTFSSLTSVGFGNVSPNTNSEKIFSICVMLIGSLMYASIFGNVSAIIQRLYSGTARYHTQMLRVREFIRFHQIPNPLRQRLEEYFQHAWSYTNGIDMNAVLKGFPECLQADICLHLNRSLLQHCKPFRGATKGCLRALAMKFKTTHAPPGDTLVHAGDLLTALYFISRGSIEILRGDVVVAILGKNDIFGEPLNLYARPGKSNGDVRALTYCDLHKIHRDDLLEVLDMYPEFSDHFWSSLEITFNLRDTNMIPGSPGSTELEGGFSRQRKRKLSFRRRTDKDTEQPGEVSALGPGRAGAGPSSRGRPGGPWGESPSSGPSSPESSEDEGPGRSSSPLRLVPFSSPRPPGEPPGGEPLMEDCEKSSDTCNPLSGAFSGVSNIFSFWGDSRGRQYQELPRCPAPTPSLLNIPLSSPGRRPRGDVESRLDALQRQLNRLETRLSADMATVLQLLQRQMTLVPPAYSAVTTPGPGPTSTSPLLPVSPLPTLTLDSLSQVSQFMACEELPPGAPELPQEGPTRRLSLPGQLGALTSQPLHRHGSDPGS

Structure (SMILES)	MIC90 [1]	IC50 [2]
COc1nc2ccc(N3CCOCC3)cc2cc1C(c1cccc(F)c1)C(O)(CCN(C)C)c1cccc(OC(F)(F)F)c1 (stereo not drawn)	0.85 µg/mL (≈ 1.39 µM)	–
COc1nc2ccc(C(=O)O)cc2cc1C(c1ccccc1)C(O)(CCN(C)C)c1cccc2ccccc12 (stereo not drawn)	> 6.7 µg/mL	10 µM
COc1cccc(C(c2cc3cc(C#N)ccc3nc2OC)C(O)(CCN(C)C)c2cccc(F)c2)c1F (stereo not drawn)	0.18 µg/mL (≈ 0.348 µM)	–
COc1nc2ccc(N)cc2cc1C(c1ccccc1)C(O)(CCN(C)C)c1cccc2ccccc12 (stereo not drawn)	1.9 µg/mL (≈ 3.86 µM)	–
COc1nc2ccc(CO)cc2cc1C(c1ccccc1)C(O)(CCN(C)C)c1cccc2ccccc12 (stereo not drawn)	1.6 µg/mL (≈ 3.16 µM)	10 µM
COc1cccc([C@](O)(CCN(C)C)[C@H](c2cc3cc(N4CC5(COC5)C4)ccc3nc2OC)c2cccc(OC)c2F)c1	0.87 µg/mL (≈ 1.45 µM)	–
COc1nc2ccccc2cc1C(c1ccccc1)C(O)(CCN(C)C)c1cccc2ccccc12 (stereo not drawn)	1.9 µg/mL (≈ 3.99 µM)	1.6 µM
COc1cccc(C(c2cc3cc(Br)ccc3nc2OC)C(O)(CCN(C)C)c2cccc(F)c2)c1OC (stereo not drawn)	0.04 µg/mL (≈ 0.0686 µM)	–
COc1nc2ccc(C(F)(F)F)cc2cc1C(c1ccccc1)C(O)(CCN(C)C)c1cccc2ccccc12 (stereo not drawn)	0.38 µg/mL (≈ 0.698 µM)	–
COc1cccc([C@@H](c2cc3cc(S(C)(=O)=O)ccc3nc2OC)[C@@](O)(CCN(C)C)c2cccc(F)c2)c1F	2.3 µg/mL (≈ 4.03 µM)	–
COc1cccc(C(c2cc3cc(N4CCOCC4)ccc3nc2OC)C(O)(CCN(C)C)c2cccc(OC)c2OC)c1OC (stereo not drawn)	2.5 µg/mL (≈ 3.96 µM)	–
COc1cccc(C(c2cc3cc(Br)ccc3nc2OC)C(O)(CCN(C)C)c2cccc(OC(F)(F)F)c2)c1OC (stereo not drawn)	0.09 µg/mL (≈ 0.139 µM)	–
COc1cccc(C(c2cc3cc(N4CCNCC4)ccc3nc2OC)C(O)(CCN(C)C)c2cccc(OC(F)(F)F)c2)c1F (stereo not drawn)	0.66 µg/mL (≈ 1.03 µM)	–
COc1cccc(C(c2cc3cc(N4CC5(COC5)C4)ccc3nc2OC)C(O)(CCN(C)C)c2cccc(OC(F)(F)F)c2)c1F (stereo not drawn)	0.77 µg/mL (≈ 1.17 µM)	–
COc1nc2ccc(C)cc2cc1C(c1ccccc1)C(O)(CCN(C)C)c1cccc2ccccc12 (stereo not drawn)	1.74 µg/mL (≈ 3.55 µM)	–
COc1nc2ccc(Br)cc2cc1C(c1cccc(F)c1)C(O)(CCN(C)C)c1cccc(OC(F)(F)F)c1 (stereo not drawn)	0.25 µg/mL (≈ 0.412 µM)	–
COc1cccc(C(c2cc3cc(C#N)ccc3nc2OC)C(O)(CCN(C)C)c2cccc(F)c2)c1OC (stereo not drawn)	0.17 µg/mL (≈ 0.321 µM)	–
COc1nc2ccc(Cl)cc2cc1C(c1cccc(F)c1)C(O)(CCN(C)C)c1cccc(OC(F)(F)F)c1 (stereo not drawn)	0.09 µg/mL (≈ 0.16 µM)	–
COc1nc2ccc(C#N)cc2cc1C(c1ccccc1)C(O)(CCN(C)C)c1cccc(F)c1 (stereo not drawn)	0.69 µg/mL (≈ 1.47 µM)	–

Structure (SMILES)	MIC90 [1]	IC50 [2]
COc1nc2ccc(CC(C)=O)cc2cc1C(c1ccccc1)C(O)(CCN(C)C)c1cccc2ccccc12 (stereo not drawn)	> 7 µg/mL	10 µM
CC#Cc1ccc2nc(OC)c(C(c3ccccc3)C(O)(CCN(C)C)c3cccc4ccccc34)cc2c1 (stereo not drawn)	6.1 µg/mL (≈ 11.9 µM)	7.9 µM
COc1nc2ccc(CN)cc2cc1C(c1ccccc1)C(O)(CCN(C)C)c1cccc2ccccc12 (stereo not drawn)	> 12 µg/mL	1.7 µM
COc1cccc(C(c2cc3cc(N4CCCCC4)ccc3nc2OC)C(O)(CCN(C)C)c2cccc(OC(F)(F)F)c2)c1F (stereo not drawn)	2.3 µg/mL (≈ 3.58 µM)	–
COc1nc2ccc(NC3CCCC3)cc2cc1C(c1ccccc1)C(O)(CCN(C)C)c1cccc2ccccc12 (stereo not drawn)	1.7 µg/mL (≈ 3.04 µM)	–
COc1nc2ccc(N(C)S(=O)(=O)N(C)C)cc2cc1[C@@H](c1ccccc1)[C@@](O)(CCN(C)C)c1cccc(F)c1	5 µg/mL (≈ 8.61 µM)	–
COc1nc2ccc(C#N)cc2cc1C(c1cccc(F)c1)C(O)(CCN(C)C)c1cccc(OC(F)(F)F)c1 (stereo not drawn)	0.47 µg/mL (≈ 0.849 µM)	–
COc1cccc([C@@H](c2cc3cc(N4CC5(COC5)C4)ccc3nc2OC)[C@@](O)(CCN(C)C)c2cccc(Cl)c2)c1F	0.31 µg/mL (≈ 0.511 µM)	–
COc1nc2ccc(F)cc2cc1C(c1ccccc1)C(O)(CCN(C)C)c1cccc2ccccc12 (stereo not drawn)	0.94 µg/mL (≈ 1.9 µM)	–
COc1cccc([C@H](c2cc3cc(N4CC[S+]([O-])CC4)ccc3nc2OC)[C@@](O)(CCN(C)C)c2cccc(F)c2)c1OC	4.8 µg/mL (≈ 7.72 µM)	–
COc1cccc([C@H](c2cc3cc(N4CCSCC4)ccc3nc2OC)[C@@](O)(CCN(C)C)c2cccc(F)c2)c1OC	0.28 µg/mL (≈ 0.462 µM)	–
COc1cccc(C(c2cc3cc(Cl)ccc3nc2OC)C(O)(CCN(C)C)c2cccc(OC)c2OC)c1OC (stereo not drawn)	0.25 µg/mL (≈ 0.43 µM)	–
COc1cccc([C@@H](c2cc3cc(N4CCSCC4)ccc3nc2OC)[C@@](O)(CCN(C)C)c2cccc(F)c2)c1F	0.19 µg/mL (≈ 0.32 µM)	–
COc1nc2ccc(NC3CCC3)cc2cc1[C@@H](c1ccccc1)[C@@](O)(CCN(C)C)c1cccc2ccccc12	0.48 µg/mL (≈ 0.88 µM)	–
COc1cccc(C(O)(CCN(C)C)C(c2cc3cc(Br)ccc3nc2OC)c2cccc(OC)c2F)c1 (stereo not drawn)	0.1 µg/mL (≈ 0.171 µM)	–
COc1cccc(C(c2cc3cc(C#N)ccc3nc2OC)C(O)(CCN(C)C)c2cccc(OC)c2OC)c1OC (stereo not drawn)	0.34 µg/mL (≈ 0.595 µM)	–
COc1cccc(C(c2cc3cc(C#N)ccc3nc2OC)C(O)(CCN(C)C)c2cccc(C)c2)c1F (stereo not drawn)	0.09 µg/mL (≈ 0.175 µM)	–
COc1cccc(C(c2cc3cc(C#N)ccc3nc2OC)C(O)(CCN(C)C)c2cccc(OC(F)(F)F)c2)c1F (stereo not drawn)	0.26 µg/mL (≈ 0.446 µM)	–
